Assay outcomes as filed in PubChem BioAssay.
TCR CD3 inh – inhibitors of human TCR-CD3 interaction, primary screen, biochemical, fluorescence, TAMRA-labeled TCR probe; T-cell receptor (TCR); inhibition, % at 9.4 µM; actives 0.37% (n = 360,000); AID 651800, 2012; in the data active = inhibition above about 19%;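 note: recombinant mutant TCR 2C K166C tagged with TAMRA read by polarization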
PAD4 inh – human PAD4 inhibitors, primary screen, biochemical, fluorescence polarization, 1536-well format. Protein-arginine deiminase type-4 (Homo sapiens), Q9UM07. recombinant PAD4, RCA probe fluorescence polarization. inhibition, % at 6.36 µM. actives 0.41% (n = 330,000);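 active = percent inhibition above a cutoff equal to the mean of all tested compounds plus 3 SD, cut at about 15% in these data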
HTRA1 inhibitor – HTRA1 serine protease inhibitors, primary screen, biochemical, fluorescence polarization, HTS | Q92743 | recombinant HTRA1, FP-rhodamine activity-based probe | inhibition, % at 5.96 µM | actives 0.5% (n = 340,000); in the data active = inhibition above about 36%
mABHD4 FP – ABHD4 inhibitors, primary screen, biochemical, fluorescence polarization, mouse; purified mABHD4, FP-Rh probe fluorescence polarization; inhibition, % at 8.92 µM; (Lyso)-N-acylphosphatidylethanolamine lipase (Mus musculus), Q8VD66; AID 720543, 2013; actives 0.54% (n = 370,000);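 active = inhibition exceeding the mean over every tested compound plus 3 SD, cut at about 30% in these data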
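system = mouse ABHD4 enzyme, wild type | medium = HEPES pH 7.0, NaCl, Pluronic buffer | also added = FP-Rh probe | incubation = Enzyme–compound pre-incubation 45 min, then probe 60 min, both 25 °C | technique = fluorescence polarization, excitation 525 nm, emission 598 nm, BODIPY TMR filters | controls = S159A mutant high control, sample median low control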
SIAE primary – human SIAE inhibitors, primary screen, biochemical, fluorescence polarization, FP-Rh probe, 1536-well HTS. Sialate O-acetylesterase (Homo sapiens), Q9HAT2. SIAE FP-Rh probe binding. inhibition, % at 9.66 µM. actives 0.69% (n = 370,000). AID 1053197, 2014;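 active = inhibition above a cutoff: mean of compounds within the control limits plus 3 SD of those, cut at about 17% in these data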
TDP2 absorb – human TDP2 enzyme inhibitors, primary screen, biochemical, epi absorbance, recombinant enzyme; T5PNP hydrolysis, p-nitrophenol absorbance 415 nm; inhibition, % at 12.8 µM; actives 0.34% (n = 370,000);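 active = inhibition above the mean of all tested compounds plus 3 SD, set per campaign, cut at about 25% in these data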
Target sequence (O95551 whole entry, looked up): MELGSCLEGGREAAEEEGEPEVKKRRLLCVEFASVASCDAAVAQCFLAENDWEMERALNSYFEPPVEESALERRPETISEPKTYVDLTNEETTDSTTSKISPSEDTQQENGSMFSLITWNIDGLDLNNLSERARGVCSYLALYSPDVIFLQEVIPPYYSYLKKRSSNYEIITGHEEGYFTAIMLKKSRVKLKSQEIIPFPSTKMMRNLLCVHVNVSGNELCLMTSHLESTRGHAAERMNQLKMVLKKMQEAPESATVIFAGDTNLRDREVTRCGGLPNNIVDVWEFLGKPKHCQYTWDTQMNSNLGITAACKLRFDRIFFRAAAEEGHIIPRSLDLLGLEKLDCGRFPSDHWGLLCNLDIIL
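System: recombinant human TDP2 / Amount: 120 nM TDP2 per well / Also added: 5 mM T5PNP chromogenic substrate / Doses: 12.8 µM single point, 1% DMSO / Incubation: 2 h at 37 °C / Detection: p-Nitrophenol epi absorbance / Evaluation: % inhibition relative to enzyme-containing and enzyme-free wells / Repeats: singlicate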
PAD4 confirm – human PAD4 inhibitors, confirmation, biochemical, fluorescence polarization; shares compounds with PAD4 inh; recombinant PAD4, RCA probe fluorescence polarization; inhibition, % at 6.36 µM; actives 28% (n = 1,200); AID 488796, 2010;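 active = mean inhibition across replicates above the hit cutoff set by the earlier primary screen, cut at about 15% in these data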;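 note: inhibitors block active-site labeling by the probe so polarization falls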
Of the large screens only hits and unclear results are named; the others gave an inactive call (follow-up assays come after a bar, where shown). This is a sample that favours compounds with a hit; in the whole collection about 2% have one here.

COC(=O)C1=C(C)N(Cc2cccc(C(F)(F)F)c2)C(=NCc2ccc(C(F)(F)F)cc2)NC1c1cccc(F)c1 (centres undefined)	none (no result: PAD4 inh, HTRA1 inhibitor)
O=C(CN1c2cccc3cccc(c23)S1(=O)=O)Nc1ccc(S(=O)(=O)N2CCOCC2)cc1	PAD4 inh 17 | PAD4 confirm 32
Cc1c(NC(=O)C2CCCN(S(=O)(=O)c3ccccc3[N+](=O)[O-])C2)c(=O)n(-c2ccccc2)n1C (centres undefined)	none (no result: TCR CD3 inh, PAD4 inh, HTRA1 inhibitor)
COC(=O)CN1C(=O)[C@H]2[C@@H](/C=C/c3ccccc3)N3C(=O)CN(CCO)C(=O)[C@@]3(Cc3ccccc3)[C@H]2C1=O	none
CC1CCCN(CC(O)CN2CCN(CC(O)CN3CCCC(C)C3)C(C)C2)C1 (centres undefined)	none (no result: PAD4 inh)
Cn1c(N)c(C(=O)COC(=O)COc2ccc(Br)cc2)c(=O)n(C)c1=O	PAD4 inh 171 | PAD4 confirm inactive
COc1cnc(-c2ccccn2)nc1Oc1ccccc1Cl	none
CCOC(=O)c1cc(S(=O)(=O)Nc2ccc(OC)cc2OC)cn1C	PAD4 inh 31 | PAD4 confirm inactive
Cn1c(SCC(=O)Nc2ccc(Br)cn2)nnc1C1CC1	PAD4 inh 156 | PAD4 confirm 23
CCc1cccc(NS(=O)(=O)c2ccc3c(c2)CCC(=O)N3)c1	PAD4 inh 16 | PAD4 confirm inactive
Cc1cccc(NC(=O)NN(C(=O)c2ccccc2Cl)C(C)(C)C)c1	none (no result: TCR CD3 inh, PAD4 inh, HTRA1 inhibitor)
S=C(NCc1ccco1)Nc1cccc(Cl)c1	PAD4 inh 163 | PAD4 confirm inactive
COc1ccc(OCCCC(=O)N2CCN(S(=O)(=O)c3cccc(F)c3)CC2)cc1	PAD4 inh 33 | PAD4 confirm inactive
Cc1ccc2nc(NC(=O)CSc3nncc(=O)n3N)sc2c1	PAD4 inh 19 | PAD4 confirm inactive
COc1cccc(C(=O)OCC(=O)c2c(N)n(C)c(=O)n(C)c2=O)c1	PAD4 inh 22 | PAD4 confirm inactive
O=S(=O)(c1ccccc1)N1CCCc2nc(-c3ccc(F)cc3)ccc21	none (no result: PAD4 inh, HTRA1 inhibitor)
O=S(=O)(NCc1nc2ccccc2[nH]1)c1ccccc1	none
O=C1CCC[C@H]2C[C@H](NCc3ccc(Cl)cc3)CC[C@]23CCCN13	none (no result: TCR CD3 inh, PAD4 inh, HTRA1 inhibitor)
C=CCN1C(=O)[C@@H](CC(=O)NCCCCc2ccccc2)[C@]2(C(=O)OC)CCCCC=C12	none (no result: TCR CD3 inh, PAD4 inh, HTRA1 inhibitor)
O=C(c1cccc(-n2cccc2)c1)N1CCN(S(=O)(=O)c2ccccc2Br)CC1	none (no result: PAD4 inh)
COc1cccc(N2CCN(C(=O)c3cn(Cc4ccccc4)nc3-c3cccnc3)CC2)c1	PAD4 inh 21 | PAD4 confirm inactive
Cc1ccccc1CN(C)C(=O)CNC(=O)c1ccc2ccccc2c1	none
Cc1cc(Cl)ccc1OCC(=O)OCC(=O)c1c(N)n(C)c(=O)n(C)c1=O	PAD4 inh 27 | PAD4 confirm inactive
Cc1ccc(NC(=O)c2ccc(=O)[nH]n2)cc1S(=O)(=O)Nc1ccc(SC(F)F)cc1	PAD4 inh 22 | PAD4 confirm inactive
Cc1ccc(C2(C)NC(=O)N(CC(=O)NC(=O)NC(C)(C)C)C2=O)cc1 (centres undefined)	PAD4 inh 16 | PAD4 confirm inactive
COC(=O)c1ccccc1COc1cccn2c(N(C)CC3CC3)c(C)nc12	none (no result: PAD4 inh, HTRA1 inhibitor)
COC(=O)C1=C(C)N(Cc2cccc(C(F)(F)F)c2)C(=NCc2ccc3c(c2)OCO3)NC1c1cccc(C(F)(F)F)c1 (centres undefined)	none (no result: PAD4 inh, HTRA1 inhibitor)
CCCn1c(=N)n(CC(=O)c2cccs2)c2ccccc21	none
